Assay results published in ChEMBL document CHEMBL1125428, “Development of 2,3-dihydro-6-(3-phenoxypropyl)-2-(2-phenylethyl)-5-benzofuranol (L-670,630) as a potent and orally active inhibitor of 5-lipoxygenase” (J Med Chem, 1992).

Columns and labels:
Canis familiaris = organism: Canis familiaris; experiment: Effect on methemoglobin formation in canine venous blood containing heparin; format: functional, Canis lupus familiaris
Rattus norvegicus [1] = organism: Rattus norvegicus; experiment: Effective dose against antigen induced dyspnea in hyperactive inbred rat at a dose of […]; format: functional
Rattus norvegicus [2] = experiment: Total radioactivity in tissues of male sd rats dosed orally with H-labeled compound at 21 mg/kg after 30 min in lung; format: functional; settings: route oral
Method in brief: (§1)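 Male Sprague-Dawley rats received ³H-labelled drug (phenoxy ring, 3.96 μCi/mg) in PEG-400 by gavage at 21 mg/kg. Animals were killed at 5, 15, 30 min and at 1, 2, 4, 24 and 48 h. Homogenates were pooled per group, and total radioactivity was measured as the mean of duplicate combustions, in μg equiv/g. Two or three rats were used per point, except one rat at 24 and 48 h.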

Rattus norvegicus [3] = experiment: Total radioactivity in tissues of male sd rats dosed orally with H-labeled compound at 21 mg/kg after 30 min in plasma; format: functional; settings: route oral; method in brief: as §1
Rattus norvegicus [4] = experiment: % compound was determined by the amount of radioactivity elute with H-labeled at 21 mg/kg after 5 min using RP-HPLC. at a dose of 380 ug/g in lung of male sd rat.; format: functional
Rattus norvegicus [5] = experiment: Total radioactivity in tissues of male sd rats dosed intravenously with H-labeled compound at 21 mg/kg after 10 min in lung; format: functional; settings: route intravenous
Method in brief: (§2)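 Male Sprague-Dawley rats given ³H compound iv via femoral vein in PEG-400, 21 mg/kg, 3.96 μCi/mg. Killed at 2, 10, 30 min, 1, 2 and 4 h. Total radioactivity measured by combustion of composited tissue homogenates, in duplicate. Two or three rats per time point, one at 10 and 30 min.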

Rattus norvegicus [6] = experiment: Total radioactivity in tissues of male sd rats dosed intravenously with H-labeled compound at 21 mg/kg after 10 min in plasma; format: functional; settings: route intravenous
Rattus norvegicus [7] = experiment: Total radioactivity in tissues of male sd rats dosed intravenously with H-labeled compound at 21 mg/kg after 1 hr in liver; format: functional; settings: route intravenous; method in brief: as §2
Rattus norvegicus [8] = experiment: Total radioactivity in tissues of male sd rats dosed intravenously with H-labeled compound at 21 mg/kg after 1 hr in plasma; format: functional; settings: route intravenous
Rattus norvegicus [9] = experiment: Total radioactivity in tissues of male sd rats dosed intravenously with H-labeled compound at 21 mg/kg after 2 hr in lung; format: functional; settings: route intravenous; method in brief: as §2
Rattus norvegicus [10] = experiment: Total radioactivity in tissues of male sd rats dosed intravenously with H-labeled compound at 21 mg/kg after 2 hr in plasma; format: functional; settings: route intravenous
Rattus norvegicus [11] = experiment: Total radioactivity in tissues of male sd rats dosed intravenously with H-labeled compound at 21 mg/kg after 2 min in liver; format: functional; settings: route intravenous; method in brief: as §2
Rattus norvegicus [12] = experiment: Total radioactivity in tissues of male sd rats dosed intravenously with H-labeled compound at 21 mg/kg after 2 min in plasma; format: functional; settings: route intravenous
Rattus norvegicus [13] = experiment: Total radioactivity in tissues of male sd rats dosed intravenously with H-labeled compound at 21 mg/kg after 30 min in kidney; format: functional; settings: route intravenous; method in brief: as §2
Rattus norvegicus [14] = experiment: Total radioactivity in tissues of male sd rats dosed intravenously with H-labeled compound at 21 mg/kg after 30 min in lung; format: functional; settings: route intravenous; method in brief: as §2
Rattus norvegicus [15] = experiment: Total radioactivity in tissues of male sd rats dosed intravenously with H-labeled compound at 21 mg/kg after 4 hr in kidney; format: functional; settings: route intravenous; method in brief: as §2
Rattus norvegicus [16] = experiment: Total radioactivity in tissues of male sd rats dosed orally with H-labeled compound at 21 mg/kg after 5 min in liver; format: functional; settings: route oral; method in brief: as §1
Rattus norvegicus [17] = experiment: Total radioactivity in tissues of male sd rats dosed orally with H-labeled compound at 21 mg/kg after 5 min in lung; format: functional; settings: route oral; method in brief: as §1
Rattus norvegicus [18] = experiment: Total radioactivity in tissues of male sd rats dosed orally with H-labeled compound at 21 mg/kg after 48 hr in liver; format: functional; settings: route oral; method in brief: as §1
Rattus norvegicus [19] = experiment: Total radioactivity in tissues of male sd rats dosed orally with H-labeled compound at 21 mg/kg after 4 hr in kidney; format: functional; settings: route oral; method in brief: as §1
Rattus norvegicus [20] = experiment: Total radioactivity in tissues of male sd rats dosed orally with H-labeled compound at 21 mg/kg after 4 hr in lung; format: functional; settings: route oral; method in brief: as §1
Rattus norvegicus [21] = experiment: Total radioactivity in tissues of male sd rats dosed intravenously with H-labeled compound at 21 mg/kg after 4 hr in liver; format: functional; settings: route intravenous
Method in brief: (§3)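 ³H label in the phenoxy ring, dissolved in PEG-400, specific activity 3.96 μCi/mg, given iv via femoral vein at 21 mg/kg to male Sprague-Dawley rats. Animals were killed at 2, 10, 30 min, 1, 2 and 4 h. Tissues from each group were pooled and homogenized, and total radioactivity was measured by combustion, averaged over duplicate combustions. Results are expressed as μg equiv/g. Two or three rats were used per time point.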

Rattus norvegicus [22] = experiment: Total radioactivity in tissues of male sd rats dosed intravenously with H-labeled compound at 21 mg/kg after 4 hr in lung; format: functional; settings: route intravenous; method in brief: as §3
Rattus norvegicus [23] = experiment: Total radioactivity in tissues of male sd rats dosed orally with H-labeled compound at 21 mg/kg after 15 min in plasma; format: functional; settings: route oral; method in brief: as §1
Rattus norvegicus [24] = experiment: Total radioactivity in tissues of male sd rats dosed orally with H-labeled compound at 21 mg/kg after 1 hr in kidney; format: functional; settings: route oral; method in brief: as §1
Rattus norvegicus [25] = experiment: Total radioactivity in tissues of male sd rats dosed orally with H-labeled compound at 21 mg/kg after 1 hr in liver; format: functional; settings: route oral; method in brief: as §1
Rattus norvegicus [26] = experiment: Total radioactivity in tissues of male sd rats dosed orally with H-labeled compound at 21 mg/kg after 1 hr in lung; format: functional; settings: route oral; method in brief: as §1
Rattus norvegicus [27] = experiment: Total radioactivity in tissues of male sd rats dosed orally with H-labeled compound at 21 mg/kg after 1 hr in plasma; format: functional; settings: route oral; method in brief: as §1
Rattus norvegicus [28] = experiment: Total radioactivity in tissues of male sd rats dosed orally with H-labeled compound at 21 mg/kg after 24 hr r in lung; format: functional; settings: route oral; method in brief: as §1
Rattus norvegicus [29] = experiment: Total radioactivity in tissues of male sd rats dosed orally with H-labeled compound at 21 mg/kg after 30 min in kidney; format: functional; settings: route oral; method in brief: as §1
Rattus norvegicus [30] = organism: Rattus norvegicus; experiment: Percentage inhibition against antigen induced dyspnea in hyperactive inbred rat at a dose of […]; format: functional; settings: dose 0.15 mg/kg
[31] = Measure of AUCpo/AUCiv x 100% of the parent compound before (free) and after (total) beta-glucuronidase treatment; total 54%; format: ADME, organism-based; settings: in vivo, po; read-out: Bioavailabiility
Rattus norvegicus [32] = experiment: Total radioactivity in tissues of male sd rats dosed orally with H-labeled compound at 21 mg/kg after 15 min in lung; format: functional; settings: route oral; method in brief: as §1
Rattus norvegicus [33] = experiment: Total radioactivity in tissues of male sd rats dosed orally with H-labeled compound at 21 mg/kg after 48 hr in lung; format: functional; settings: route oral; method in brief: as §1
Rattus norvegicus [34] = experiment: Amount of radioactivity elute with H-labeled at 21 mg/kg after 4 hr using RP-HPLC. at a dose of […] in lung of male sd rat.
Rattus norvegicus [35] = experiment: Amount of radioactivity elute with H-labeled at 21 mg/kg after 1 hr using RP-HPLC. at a dose of 2.02 ug/g in lung of male sd rat.

Which Formation (Canis familiaris) does the source give for `Oc1cc2c(cc1CCCOc1ccccc1)OC(CCc1ccccc1)C2` (stereo unspecified) here?
Its Formation is 4%.

And the ED50 at […] (Rattus norvegicus [1])?
The ED50 at […] was 0.06 mg/kg.

What about the Total radioactivity (Rattus norvegicus [2]) of the same compound?
The Total radioactivity was 4.11 ug equiv g-1.

And the Total radioactivity (Rattus norvegicus [3])?
Its Total radioactivity is 1.09 ug equiv g-1.

What about the Activity (Rattus norvegicus [4]) of the same compound?
Its Activity is 80.4%.

What about the Total radioactivity (Rattus norvegicus [5]) of the same compound?
Its Total radioactivity is 75.08 ug equiv g-1.

What about the Total radioactivity (Rattus norvegicus [6]) of the same compound?
Its Total radioactivity is 9.65 ug equiv g-1.

And the Total radioactivity (Rattus norvegicus [7])?
The Total radioactivity was 26.77 ug equiv g-1.

What about the Total radioactivity (Rattus norvegicus [8]) of the same compound?
The Total radioactivity was 3.34 ug equiv g-1.

What about the Total radioactivity (Rattus norvegicus [9]) of the same compound?
Its Total radioactivity is 1.6 ug equiv g-1.

What about the Total radioactivity (Rattus norvegicus [10]) of the same compound?
The Total radioactivity was 0.88 ug equiv g-1.

What about the Total radioactivity (Rattus norvegicus [11]) of the same compound?
Its Total radioactivity is 142.77 ug equiv g-1.

And the Total radioactivity (Rattus norvegicus [12])?
Its Total radioactivity is 10.34 ug equiv g-1.

And the Total radioactivity (Rattus norvegicus [13])?
Its Total radioactivity is 22.75 ug equiv g-1.

And the Total radioactivity (Rattus norvegicus [14])?
Its Total radioactivity is 56.91 ug equiv g-1.

What about the Total radioactivity (Rattus norvegicus [15]) of the same compound?
Its Total radioactivity is 2.82 ug equiv g-1.

And the Total radioactivity (Rattus norvegicus [16])?
The Total radioactivity was 12.12 ug equiv g-1.

What about the Total radioactivity (Rattus norvegicus [17]) of the same compound?
The Total radioactivity was 473.13 ug equiv g-1.

And the Total radioactivity (Rattus norvegicus [18])?
Its Total radioactivity is 0.11 ug equiv g-1.

What about the Total radioactivity (Rattus norvegicus [19]) of the same compound?
Its Total radioactivity is 2.75 ug equiv g-1.

And the Total radioactivity (Rattus norvegicus [20])?
The Total radioactivity was 1.74 ug equiv g-1.

What about the Total radioactivity (Rattus norvegicus [21]) of the same compound?
Its Total radioactivity is 9.87 ug equiv g-1.

And the Total radioactivity (Rattus norvegicus [22])?
Its Total radioactivity is 5 ug equiv g-1.

And the Total radioactivity (Rattus norvegicus [23])?
The Total radioactivity was 1.08 ug equiv g-1.

What about the Total radioactivity (Rattus norvegicus [24]) of the same compound?
Its Total radioactivity is 1.62 ug equiv g-1.

And the Total radioactivity (Rattus norvegicus [25])?
The Total radioactivity was 10.93 ug equiv g-1.

And the Total radioactivity (Rattus norvegicus [26])?
Its Total radioactivity is 3.58 ug equiv g-1.

What about the Total radioactivity (Rattus norvegicus [27]) of the same compound?
The Total radioactivity was 1.41 ug equiv g-1.

What about the Total radioactivity (Rattus norvegicus [28]) of the same compound?
Its Total radioactivity is 0.1 ug equiv g-1.

And the Total radioactivity (Rattus norvegicus [29])?
Its Total radioactivity is 0.85 ug equiv g-1.

What about the inhibition in vivo at […] (Rattus norvegicus [30]) of the same compound?
Its inhibition in vivo at […] is 55%.

What about the bioavailability [31] of the same compound?
The bioavailability was 5%.

What about the Total radioactivity (Rattus norvegicus [32]) of the same compound?
Its Total radioactivity is 190.97 ug equiv g-1.

And the Total radioactivity (Rattus norvegicus [33])?
Its Total radioactivity is 0.09 ug equiv g-1.

What about the Activity (Rattus norvegicus [34]) of the same compound?
The Activity was 8.9%.

And the Activity (Rattus norvegicus [35])?
Its Activity is 56.3%.
